Experimental data published in ChEMBL document CHEMBL1123309, “Esters and lactones of phenolic amino carboxylic acids: prodrugs for iron chelation” (J Med Chem, 1986).

Legend:
Format in all cases: functional
Mus musculus [1] = test: BDF1 male mice were administered with 200 mg/kg po and percent change in iron levels was determined in spleen
Method in brief: (§1)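 Hypertransfused male BDF1 mice (canine red cells, washed and heated at 50 °C for 30 min) were dosed orally for 7 days with compound in distilled water or a fine suspension with Polysorbate 80 (2% final). Daily group urine and pooled feces (1 N HCl digest, 90 °C, 30 min, triplicate) were collected, and liver and spleen were homogenized. Iron was measured by atomic absorption and reported as % change vs transfused control.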

Mus musculus [2] = test: BDF1 male mice were administered with 200 mg/kg po and percent change in iron levels was determined in Feces; method in brief: as §1
Mus musculus [3] = test: BDF1 male mice were administered with the compound and number of survivors was determined at a dose 200 mg/kg po
Method in brief: (§2)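 Male BDF1 mice were iron-loaded by transfusion of canine red cells. The cells were heparinised, washed twice in isotonic saline and heated at 50 °C for 30 min. Dosing started two days after the last transfusion, once daily for 7 consecutive days. Compounds were given in distilled water or as a fine aqueous suspension with Polysorbate 80 (2% final). Toxic signs were recorded daily and survivors counted per group.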

Mus musculus [4] = test: BDF1 male mice were administered with 200 mg/kg po and percent change in iron levels was determined in Liver; method in brief: as §1
Mus musculus [5] = test: BDF1 male mice were administered with 200 mg/kg poand percent change in iron levels was determined in Urine; method in brief: as §1
Mus musculus [6] = test: BDF1 male mice were administered with 250 mg/kg intraperitoneally and percent change in iron levels was determined in Feces; settings: route intraperitoneal
Method in brief: (§3)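 Male BDF1 mice were hypertransfused with washed, heat-treated (50 °C, 30 min) canine red cells. Starting 2 days after the last transfusion, they received one ip injection daily for 7 days, in distilled water or an aqueous suspension with Polysorbate 80 (2% final). Group urine was collected every 24 h. Feces were digested in 1 N HCl (90 °C, 30 min, triplicate). Liver and spleen were homogenized. Iron was measured by atomic absorption and reported as % change vs transfused controls.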

Mus musculus [7] = test: BDF1 male mice were administered with 250 mg/kg intraperitoneally and number of survivors was determined out of 240 tested; settings: route intraperitoneal; method in brief: as §2
Mus musculus [8] = test: BDF1 male mice were administered with 250 mg/kg intraperitoneally and percent change in iron levels was determined in Urine; settings: route intraperitoneal; method in brief: as §3
Mus musculus [9] = test: BDF1 male mice were administered with 250 mg/kg intraperitoneally and percent change in iron levels was determined in Spleen; settings: route intraperitoneal; method in brief: as §3
Mus musculus [10] = test: BDF1 male mice were administered with 250 mg/kg intraperitoneally and percent change in iron levels was determined in Liver; settings: route intraperitoneal; method in brief: as §3

CC(=O)Oc1ccccc1CN(CCN(CC(=O)OC(C)(C)C)Cc1ccccc1OC(C)=O)CC(=O)OC(C)(C)C
Iron change (Mus musculus [1]): -6%
Iron change (Mus musculus [2]): -1%
No. of survivors (Mus musculus [3]): 10
Iron change (Mus musculus [4]): 16%
Iron change (Mus musculus [5]): -4%

CC(=O)N(O)CCCCCNC(=O)CCC(=O)N(O)CCCCCNC(=O)CCC(=O)N(O)CCCCCN [DEFEROXAMINE]
Iron change (Mus musculus [6]): 7%
No. of survivors (Mus musculus [7]): 240
Iron change (Mus musculus [8]): 270%
Iron change (Mus musculus [9]): 2%
Iron change (Mus musculus [10]): -24%
